Source: ChEMBL document CHEMBL1157591, “Selective benzimidazole inhibitors of the antigen receptor-mediated NF-kappaB activation pathway” (Bioorg Med Chem, 2010)

Key:
[1] = Metabolic stability in human liver S9 fraction in PAPS co-factor system by RP-HPLC; assay type: ADME, subcellular
Outline: (§1)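 Substrate at 100 µM with HLM or S9 at 1.6 mg/mL and 100 µM PAPS in 50 mM Tris–HCl pH 7.4, 37 °C. Started by adding HLM/S9. Aliquots at 0, 5, 15, 30, 45 and 60 min stopped in cold acetonitrile and run in duplicate. Sulfation taken from parent disappearance by RP-HPLC.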

[2] = Metabolic stability in human liver S9 fraction in UDPG co-factor system by RP-HPLC; assay type: ADME, subcellular
Outline: (§2)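 Glucuronidation with UDPG cofactor plus lecithin, using HLM or S9 in 50 mM potassium phosphate pH 7.4 at 37 °C with shaking. Started by adding HLM/S9. Aliquots at 0–60 min stopped in cold acetonitrile and run in duplicate. Parent disappearance followed by RP-HPLC.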

[3] = Metabolic stability in human liver microsomes assessed as half life in NADPH co-factor system by RP-HPLC; assay type: ADME, Microsome
Outline: (§3)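 Substrate at 100 µM with human liver microsomes or S9 at 1.6 mg/mL, NADPH-generating system (NADP+, 400 µM glucose-6-phosphate, DETAPAC, 4 IU/mL G6P dehydrogenase), 50 mM potassium phosphate pH 7.4, 37 °C with shaking. Started by adding HLM/S9. Aliquots at 0–60 min stopped in cold acetonitrile and run in duplicate. Parent loss measured by RP-HPLC.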

[4] = Inhibition of antigen receptor-mediated NF-kappaB activity in HEK293 cells after 16 hrs by luciferase reporter gene assay; details: Homo sapiens, HEK293, 16 h
[5] = Metabolic stability in human liver S9 fraction assessed as half life in NADPH co-factor system by RP-HPLC; assay type: ADME, subcellular; outline: as §3
Liver microsomes [6] = assay: Metabolic stability in human liver microsomes in UDPG co-factor system by RP-HPLC; assay type: ADME, Microsome; outline: as §2
Liver microsomes [7] = assay: Metabolic stability in human liver microsomes in PAPS co-factor system by RP-HPLC; assay type: ADME, Microsome; outline: as §1
Cytochrome P450 3A4 = Cytochrome P450 3A4 (Homo sapiens, UniProt P08684); assay: Inhibition of CYP3A4-mediated hydroxylation of testosterone in human liver microsomes in NADPH co-factor system by RP-HPLC; assay type: ADME, Microsome
Sequence of Cytochrome P450 3A4 (P08684 whole entry): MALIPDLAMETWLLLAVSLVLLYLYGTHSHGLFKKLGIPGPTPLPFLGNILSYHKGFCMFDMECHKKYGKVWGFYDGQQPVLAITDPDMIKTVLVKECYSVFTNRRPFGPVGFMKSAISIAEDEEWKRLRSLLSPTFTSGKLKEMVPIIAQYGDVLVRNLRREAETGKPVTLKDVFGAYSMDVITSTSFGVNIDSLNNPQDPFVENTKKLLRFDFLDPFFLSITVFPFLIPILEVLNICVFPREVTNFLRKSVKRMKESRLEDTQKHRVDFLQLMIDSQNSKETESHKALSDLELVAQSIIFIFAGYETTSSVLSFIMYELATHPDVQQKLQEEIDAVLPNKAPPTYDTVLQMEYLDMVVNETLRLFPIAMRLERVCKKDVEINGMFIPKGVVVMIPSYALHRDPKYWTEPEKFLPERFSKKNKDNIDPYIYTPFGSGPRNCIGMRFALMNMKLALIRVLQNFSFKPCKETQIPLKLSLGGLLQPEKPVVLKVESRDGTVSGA

SMILES	IC50 [4] [µM]	other results
Cc1cc2nc(NCCCO)n(CC(=O)c3cc(C(C)(C)C)c(O)c(C(C)(C)C)c3)c2cc1C	0.07	Stability [1]: Stable; Stability [2]: Stable; half-life [3]: 5.5 h; half-life [5]: 15.2 h; Stability (Liver microsomes [6]): Stable; Stability (Liver microsomes [7]): Stable
COCCCNc1nc2cc(C)c(C)cc2n1CC(=O)c1cc(C(C)(C)C)c(OC)c(C(C)(C)C)c1	0.25	
Cc1cc2nc(NCCCO)n(CC(=O)c3cc(C)c(O)c(C)c3)c2cc1C	> 5	
COc1c(C(C)(C)C)cc(C(=O)Cn2c(NCCCO)nc3cc(C)c(C)cc32)cc1C(C)(C)C	0.07	IC50 (Cytochrome P450 3A4): 67 µM
Cc1cc2nc(N3CCC(Cc4ccccc4)CC3)n(CC(=O)c3cc(C(C)(C)C)c(O)c(C(C)(C)C)c3)c2cc1C	> 5	
COc1ccccc1N1CCN(c2nc3cc(C)c(C)cc3n2CC(=O)c2cc(C(C)(C)C)c(O)c(C(C)(C)C)c2)CC1	> 5	
Cc1cc2nc(N3CCN(Cc4ccccc4)CC3)n(CC(=O)c3cc(C(C)(C)C)c(O)c(C(C)(C)C)c3)c2cc1C	> 5	Stability [1]: Stable; Stability [2]: Stable; half-life [5]: 4.4 h; Stability (Liver microsomes [6]): Stable; Stability (Liver microsomes [7]): Stable
Cc1cc2nc(N3CCC(C)CC3)n(CC(=O)c3cc(C(C)(C)C)c(O)c(C(C)(C)C)c3)c2cc1C	> 5	
Cc1cc2nc(N3CCN(CCO)CC3)n(CC(=O)c3cc(C(C)(C)C)c(O)c(C(C)(C)C)c3)c2cc1C	> 5	Stability [1]: Stable; Stability [2]: Stable; half-life [5]: 4.6 h; Stability (Liver microsomes [6]): Stable; Stability (Liver microsomes [7]): Stable
C#CCNc1nc2cc(C)c(C)cc2n1CC(=O)c1cc(C(C)(C)C)c(O)c(C(C)(C)C)c1	> 8	
Cc1cc2nc(N3CCCC(C)C3)n(CC(=O)c3cc(C(C)(C)C)c(O)c(C(C)(C)C)c3)c2cc1C (centres undefined)	> 5	
Cc1cc2nc(N3CCCCC3)n(CC(=O)c3cc(C(C)(C)C)c(O)c(C(C)(C)C)c3)c2cc1C	> 5	
Cc1cc2nc(N3CCC(O)CC3)n(CC(=O)c3cc(C(C)(C)C)c(O)c(C(C)(C)C)c3)c2cc1C	> 5	
Cc1cc2nc(N3CCOCC3)n(CC(=O)c3cc(C(C)(C)C)c(O)c(C(C)(C)C)c3)c2cc1C	> 5	
CCCCNc1nc2cc(C)c(C)cc2n1CC(=O)c1cc(C(C)(C)C)c(O)c(C(C)(C)C)c1	0.1	
Cc1cc2nc(N3CCC(O)C3)n(CC(=O)c3cc(C(C)(C)C)c(O)c(C(C)(C)C)c3)c2cc1C (centres undefined)	> 5	

SMILES	IC50 [4] [µM]	other results
Cc1cc2nc(N3CCN(C)CC3)n(CC(=O)c3cc(C(C)(C)C)c(O)c(C(C)(C)C)c3)c2cc1C	> 5	
CCN1CCN(c2nc3cc(C)c(C)cc3n2CC(=O)c2cc(C(C)(C)C)c(O)c(C(C)(C)C)c2)CC1	> 5	
COCCCNc1nc2cc(C)c(C)cc2n1CC(=O)c1cc(C)c(O)c(C)c1	> 5	
Cc1cc2nc(N3CCCCC3CO)n(CC(=O)c3cc(C(C)(C)C)c(O)c(C(C)(C)C)c3)c2cc1C (centres undefined)	> 5	
Cc1cc2nc(NCCCO)n(CC(=O)c3ccc(O)cc3)c2cc1C	> 5	
COC[C@@H]1CCCN1c1nc2cc(C)c(C)cc2n1CC(=O)c1cc(C(C)(C)C)c(O)c(C(C)(C)C)c1	> 5	
CCC1C(C)CN(c2nc3cc(C)c(C)cc3n2CC(=O)c2cc(C(C)(C)C)c(O)c(C(C)(C)C)c2)C1C (centres undefined)	> 5	
COCCCNc1nc2cc(C)c(C)cc2n1CC(=O)c1cc(C(C)(C)C)c(O)c(C(C)(C)C)c1	0.25	IC50 (Cytochrome P450 3A4): 97 µM
Cc1cc2nc(N3CCC[C@H]3CN3CCCC3)n(CC(=O)c3cc(C(C)(C)C)c(O)c(C(C)(C)C)c3)c2cc1C	> 5	
Cc1cc2nc(N3CC(C)CC(C)C3)n(CC(=O)c3cc(C(C)(C)C)c(O)c(C(C)(C)C)c3)c2cc1C (centres undefined)	> 5	
Cc1cc2nc(N3CCCC3)n(CC(=O)c3cc(C(C)(C)C)c(O)c(C(C)(C)C)c3)c2cc1C	> 5	
Cc1cc2nc(N3CCCCC3C)n(CC(=O)c3cc(C(C)(C)C)c(O)c(C(C)(C)C)c3)c2cc1C (centres undefined)	> 5	
Cc1cc2nc(N3CCCCC3CN(C)C)n(CC(=O)c3cc(C(C)(C)C)c(O)c(C(C)(C)C)c3)c2cc1C (centres undefined)	> 5	
COCCCNc1nc2cc(C)c(C)cc2n1CC(=O)c1ccc(O)cc1	> 5	
C[C@]12CC[C@H]3[C@@H](CCC4=CC(=O)CC[C@@]43C)[C@@H]1CC[C@@H]2O [TESTOSTERONE]		half-life [3]: 0.8 h
